Activity calls are given as the source filed them.
What was measured:
[1] = tested on: Heart; experiment: Cardiotoxicity in Langendorff-perfused Sprague-Dawley rat heart assessed as atrioventricular conduction time at 1 uM by ECG analysis (reference value: 45.62 +/- 4.49 milliseconds); type: toxicity, tissue-based
[2] = tested on: Heart; experiment: Cardiotoxicity in Langendorff-perfused Sprague-Dawley rat heart assessed as intraventricular conduction time at 0.01 uM by ECG analysis (reference value: 14.26 +/- 0.71 milliseconds); type: toxicity, tissue-based, Cardiac ventricle
[3] = tested on: Heart; experiment: Cardiotoxicity in Langendorff-perfused Sprague-Dawley rat heart assessed as intraventricular conduction time at 1 uM by ECG analysis (reference value: 14.26 +/- 0.71 milliseconds); type: toxicity, tissue-based, Cardiac ventricle
[4] = tested on: Heart; experiment: Cardiotoxicity in Langendorff-perfused Sprague-Dawley rat heart assessed as time duration of action potential at 0.01 uM by ECG analysis (reference value: 75.65 +/- 0.87 milliseconds); type: toxicity, tissue-based
[5] = tested on: Heart; experiment: Cardiotoxicity in Langendorff-perfused Sprague-Dawley rat heart assessed as time duration of action potential at 1 uM by ECG analysis (reference value: 75.65 +/- 0.87 milliseconds); type: toxicity, tissue-based
[6] = tested on: Heart; experiment: Cardiotoxicity in Langendorff-perfused Sprague-Dawley rat heart assessed as corrected time duration of action potential at 0.001 uM by ECG analysis (reference value: 155.26 +/- 2.96 milliseconds); type: toxicity, tissue-based
[7] = biological target: Cannabinoid receptor 1 (Homo sapiens, UniProt P21554); experiment: Displacement of [3H]-CP-55940 from human recombinant CB1 receptor expressed in HEK293 cells after 90 mins; type: cell-based
Summary of the method: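 Membranes from HEK-293 cells stably expressing human CB1 (Bmax 2.9 pmol/mg) or CB2 (Bmax 6.0 pmol/mg) incubated 90 min at 30 °C with [3H]-CP-55,940: 0.4 nM for CB1, 0.53 nM for CB2. Non-specific binding defined with 10 µM WIN 55212-2.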

[8] = biological target: T1, Monoglyceride lipase (Homo sapiens, UniProt Q99685); experiment: Inhibition of recombinant C-terminal His6-tagged human MAGL expressed in Escherichia coli using 2-arachidonoyl-[3H]-glycerol as substrate preincubated for 10 mins followed by substrate addition measured after 20 mins by scintillation counting method
T1 sequence (Q99685 whole entry): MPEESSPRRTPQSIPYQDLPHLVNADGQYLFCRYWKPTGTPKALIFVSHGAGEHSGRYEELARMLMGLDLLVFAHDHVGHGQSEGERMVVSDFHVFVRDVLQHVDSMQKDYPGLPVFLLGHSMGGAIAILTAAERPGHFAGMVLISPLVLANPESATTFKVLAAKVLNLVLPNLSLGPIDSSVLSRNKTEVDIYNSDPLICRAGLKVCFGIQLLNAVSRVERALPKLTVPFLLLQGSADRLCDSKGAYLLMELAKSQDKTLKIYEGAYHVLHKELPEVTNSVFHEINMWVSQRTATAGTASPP
Summary of the method: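 Human recombinant MGL (10,000xg cytosolic fraction, 0.05 µg/sample) is pre-incubated with compound for 10 min. It is then incubated 20 min at 37 °C in 50 mM Tris-HCl pH 7.0 with 2-arachidonoyl-[3H]-glycerol diluted with unlabelled 2-AG. The mix is extracted with 2 vol CHCl3/MeOH 1:1, and [3H]-glycerol in the aqueous phase is counted by scintillation. Values are means of three experiments.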

[9] = tested on: Heart; experiment: Cardiotoxicity in Langendorff-perfused Sprague-Dawley rat heart assessed as time duration of cardiac cycle length at 0.001 uM by ECG analysis (reference value: 238.38 +/- 9.23 milliseconds); type: toxicity, tissue-based
[10] = tested on: Mus musculus; experiment: (§1) Reduction of disease index score in myelin oligodendrocyte glycoprotein (35 to 55)-induced C57BL/6J mouse experimental autoimmune encephalomyelitis model of multiple sclerosis at 3 mg/kg, ip administered post CB1 antagonist/inverse agonist AM251 addition dosed on day 6 postimmunization up to 21 day postimmunization measured from day 12 postimmunization; type: functional, organism-based
Summary of the method: (§2)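 Female C57BL/6J mice immunized with MOG35-55 were randomly assigned to groups. They received 3 mg/kg i.p. daily from 6 days post-immunization up to 21±1 d.p.i. AM251 or AM630, 1 mg/kg i.p., was given 10 min before each dose for 14 days. Clinical score was recorded daily and as cumulative score, reported as mean ± SEM. Group sizes were 4–9 mice.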

[11] = tested on: Mus musculus; experiment: as §1, with “CB2” for “CB1”, “AM630” for “AM251”; type: functional, organism-based; summary of the method: as §2
[12] = tested on: Mus musculus; experiment: Reduction of IBA1 positive cells in white matter anterior fasciculus of experimental autoimmune encephalomyelitis C57BL/6J mouse spinal cord at 3 mg/kg, ip administered post CB2 antagonist/inverse agonist AM630 addition by immunofluorescence assay; type: functional, organism-based
Summary of the method: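 MOG35-55-immunized female C57BL/6J mice were given 3 mg/kg i.p. daily. AM251 or AM630, each at 1 mg/kg, was given 10 min before each dose. Iba1 immunofluorescence with DAPI was done on spinal cord white matter (anterior fasciculus). Positive cells were counted per optic field. One-way ANOVA with Bonferroni test.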

[13] = tested on: Mus musculus; experiment: Antinociceptive activity in CD-1 mouse assessed as inhibition of formalin-induced pain response at 0.1 to 0.3 mg/kg, ip dosed 10 mins before formalin injection measured during early phase; type: functional, organism-based
Summary of the method: (§3)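 Male CD-1 mice, n = 6 per group, injected with formalin (1.25% in saline, 30 μL) into the dorsal hind paw. Inhibitor (0.1 or 0.3 mg/kg i.p. in 0.5% DMSO/saline) given 10 min before formalin. Where used, AM251 or AM630 (1 mg/kg i.p.) given 10 min before the inhibitor. Time spent lifting, licking, shaking or flinching the injected paw recorded every 5 min over 60 min.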

[14] = tested on: Mus musculus; experiment: Antinociceptive activity in CD-1 mouse assessed as inhibition of formalin-induced pain response at 0.1 to 0.3 mg/kg, ip dosed 10 mins before formalin injection measured during late phase; type: functional, organism-based; summary of the method: as §3
[15] = tested on: Mus musculus; experiment: Analgesic activity in CD-1 mouse model of oxaliplatin-induced neuropathic pain assessed as reversal of lowering of threshold to cold stimuli at 10 mg/kg, po coadministered with oxaliplatin for 14 days measured 24 hrs post last dose by cold plate test; type: functional, organism-based
[16] = biological target: T2, Monoacylglycerol lipase ABHD6 (Rattus norvegicus) (UniProt Q5XI64); experiment: Inhibition of ABHD6 in rat brain membranes up to 500 nM preincubated for 20 mins followed by fluorophosphonate-rhodamine addition measured after 30 mins by competitive affinity based proteomic profiling assay; type: cell membranes; details: Membrane
T2 sequence (whole entry): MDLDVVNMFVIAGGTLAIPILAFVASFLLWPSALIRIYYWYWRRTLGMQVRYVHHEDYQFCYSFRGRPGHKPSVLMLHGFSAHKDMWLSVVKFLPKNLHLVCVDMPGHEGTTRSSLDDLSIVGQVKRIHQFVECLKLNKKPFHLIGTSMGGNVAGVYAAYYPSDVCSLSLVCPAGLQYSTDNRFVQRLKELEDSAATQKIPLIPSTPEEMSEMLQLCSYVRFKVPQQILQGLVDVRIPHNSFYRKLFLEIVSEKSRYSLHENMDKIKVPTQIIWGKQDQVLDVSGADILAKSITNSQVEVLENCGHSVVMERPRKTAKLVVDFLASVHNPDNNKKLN
Summary of the method: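 Rat brain membranes (1 mg/mL) preincubated with 1–1000 nM inhibitor or DMSO for 20 min at 37 °C. FP-rhodamine then added and incubated a further 30 min at 37 °C. Samples run on SDS-PAGE and serine hydrolase bands quantified by in-gel fluorescence.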

Chain of Cannabinoid receptor 1 (P21554 whole entry): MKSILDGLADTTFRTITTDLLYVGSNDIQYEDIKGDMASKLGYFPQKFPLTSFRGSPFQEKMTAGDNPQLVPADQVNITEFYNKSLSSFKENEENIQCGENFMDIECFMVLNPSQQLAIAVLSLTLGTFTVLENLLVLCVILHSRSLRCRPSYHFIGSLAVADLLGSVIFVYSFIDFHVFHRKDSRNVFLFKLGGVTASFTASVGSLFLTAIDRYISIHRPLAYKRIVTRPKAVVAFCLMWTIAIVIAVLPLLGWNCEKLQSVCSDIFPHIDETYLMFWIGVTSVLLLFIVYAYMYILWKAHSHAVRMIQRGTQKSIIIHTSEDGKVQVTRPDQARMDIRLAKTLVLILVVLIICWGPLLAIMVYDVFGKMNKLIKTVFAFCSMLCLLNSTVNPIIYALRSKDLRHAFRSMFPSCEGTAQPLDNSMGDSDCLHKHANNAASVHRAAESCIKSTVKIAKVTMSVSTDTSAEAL

SMILES | Time [1] | Time [2] | Time [3] | Time [4] | Time [5] | Time [6] | IC50 [7] | IC50 [8] | Time [9] | Activity [10] | Activity [11] | Activity [12] | inhibition [13] | inhibition [14] | Activity [15] | inhibition [16]
O=C1[C@H](c2ccc(F)cc2)[C@@H](c2ccc3c(c2)OCO3)N1C1CCN(C(=O)n2cncn2)CC1 (racemic) [listing 1 of 2 here] | 46.67 ms | 13.5 ms | 13.75 ms | 76.17 ms | 76.02 ms | 157.13 ms | > 10000 nM | 196 nM | 236.93 ms |  |  |  |  |  |  | 
O=C1[C@H](c2ccc(F)cc2)[C@@H](c2ccc3c(c2)OCO3)N1C1CCN(C(=O)n2cncn2)CC1 (racemic) [listing 2 of 2 here] |  |  |  |  |  |  |  |  |  | inactive | inactive | inactive | Active | Active | Active | inactive

— ChEMBL document CHEMBL3785023, “Development and Pharmacological Characterization of Selective Blockers of 2-Arachidonoyl Glycerol Degradation with Efficacy in Rodent Models of Multiple Sclerosis and Pain” (J Med Chem, 2016)
